Screening data deposited in PubChem BioAssay by several laboratories.
MC4R antag cAMP: blocks human MC4R cAMP signaling; P32245; MC4R-expressing cells, MTII-stimulated cAMP, LANCE TR-FRET; inhibition, % at 6.5 µM; 360,000 compounds, 0.48% hits; AID 540295;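 active means inhibition above its plate's cutoff, the mean of tested wells on that plate plus 3 SD, cut at about 29% in these data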
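Assay system: U2OS cells stably expressing human melanocortin 4 receptor (MC4R) / Dosing: 6.5 µM / Timing: compound 30 min, challenge 1 h, detection 1 h / Measured by: Eu-cAMP/anti-cAMP TR-FRET, emission 671 nm / Replicates: singlicate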
PfG6PD inh: PfG6PD (Plasmodium falciparum) enzyme inhibition; PfGluPho enzyme, NADPH resazurin-diaphorase fluorescence; inhibition, % at 20 µM; 350,000 compounds, 0.78% hits; AID 504690;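 active means inhibition reaching at least a set limit at 20 µM in the primary screen, cut at about 59% in these data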
ABHD5 PLIN5 PPI: blocks binding of human ABHD5 to perilipin-5; Split G. princeps luciferase complementation, luminescence, 4 h; inhibition, % at 4 µM; 360,000 compounds, 0.78% hits; AID 602281;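 active means inhibition above the mean inhibition across every tested compound plus 3 SD, cut at about 22% in these data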
B2AR ag: activates human beta-2 adrenergic receptor causing internalization | AID 504454 | Am2.2-beta2AR cells, FAP receptor internalization, flow cytometry | response, % (no concentration beside the values) | 340,000 compounds, 0.43% hits;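 active means response above a set limit, near 3 SD of response in nonfluorescent compounds, cut at about 42% in these data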
Target sequence (P07550 whole entry, looked up): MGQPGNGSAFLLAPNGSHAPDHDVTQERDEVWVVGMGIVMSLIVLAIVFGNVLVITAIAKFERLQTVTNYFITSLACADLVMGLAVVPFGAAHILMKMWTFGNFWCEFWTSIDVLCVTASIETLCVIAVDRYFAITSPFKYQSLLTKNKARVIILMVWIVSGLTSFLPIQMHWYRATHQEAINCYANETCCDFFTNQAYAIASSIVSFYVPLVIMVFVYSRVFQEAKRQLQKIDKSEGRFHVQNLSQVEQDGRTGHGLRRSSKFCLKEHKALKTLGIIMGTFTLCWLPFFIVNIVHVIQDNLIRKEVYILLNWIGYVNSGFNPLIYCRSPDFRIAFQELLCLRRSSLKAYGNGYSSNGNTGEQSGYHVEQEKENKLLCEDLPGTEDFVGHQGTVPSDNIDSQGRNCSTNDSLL
MC4R barr agon: activates human MC4R beta-arrestin recruitment | 360,000 compounds, 0.98% hits | U2OS MC4R beta-arrestin complementation, luminescence; percent of melanotan II response, DMSO zero | activation, % at 8.9 µM;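 active means activation above a per-plate cutoff, the mean activation of sample wells on that plate plus 3 SD, cut at about 8% in these data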
PfGluPho conf: confirmation of Plasmodium falciparum G6PD inhibitors; shares compounds with PfG6PD inh; recombinant PfGluPho, NADPH-diaphorase-resazurin fluorescence; inhibition, % at 20 µM; 2,400 compounds, 34% hits;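 active means inhibition of at least 50% at 20 µM in any single replicate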
Diaph ctr 10uM: inhibits diaphorase or oxidizes, flagging false PfG6PD hits. inhibition, % at 20 µM. diaphorase-coupled resazurin reduction, fluorescence, NADPH 10 uM. 820 compounds, 39% hits. shares compounds with PfG6PD inh;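 active means average inhibition reaching 50% or more with the compound at 20 µM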;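 further: resorufin red fluorescence formed as diaphorase reduces resazurin using NADPH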
Diaphorase 30uM: diaphorase inhibition or oxidation at 30 uM NADPH. Diaphorase/resazurin coupled assay, resorufin fluorescence. 820 compounds, 29% hits. inhibition, % at 20 µM. shares compounds with PfG6PD inh. AID 504863;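 active means inhibition averaging 50% or more, tested at 20 µM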
A number is an active result; . = inactive; / = no result shown. Sampled rows, rich in hits. Any-hit rate of the full collection: about 3%.

SMILES | MC4R antag cAMP | PfG6PD inh | ABHD5 PLIN5 PPI | B2AR ag | MC4R barr agon | PfGluPho conf | others
Cc1nn(-c2ccccn2)c2c1C(=O)C(Br)CC2 (centres undefined) | . | 90 | . | . | . | .
CCn1c(SCC(=O)Nc2ccccc2C(=O)OC)nnc1-c1ccc(N)cc1 | . | . | . | . | . | /
Cc1cc(C)c2c(=O)n3c(nc2c1)C(Cc1ccccc1)NC(=O)c1cccnc1-3 (centres undefined) | . | 59 | . | / | . | .
CC1CCc2[nH]c3ccc(C(=O)N(C)CC(=O)Nc4ccc(F)cc4)cc3c2C1 (centres undefined) | . | . | . | . | . | /
CC1=C(C)C(=O)N(c2ccccn2)C1=O | . | . | . | . | . | /
COc1ccc(OCCN2CCN(S(=O)(=O)c3ccccc3C(F)(F)F)CC2)cc1 | . | . | . | . | . | /
CCN(CC(=O)Nc1ccccc1C(F)(F)F)C(=O)c1ccc2[nH]c3c(c2c1)CC(C)CC3 (centres undefined) | . | 90 | . | . | . | .
CCN1CCN(c2nnc(-c3ccc(C)cc3)c3ccccc23)CC1 | . | . | . | . | . | /
CC(C)CCNC(=O)c1c[nH]c2ccc(S(=O)(=O)N3CCOCC3)cc2c1=O | . | . | . | . | . | /
CC(=O)CSc1nc2ccc(Nc3nc(N4CCOCC4)nc(N4CCOCC4)n3)cc2s1 | . | . | . | . | . | /
CCCCNC1=CC(=O)C(NCCCC)=CC1=O | . | 62 | . | . | . | .
NC(=S)NN=Cc1cc(-c2cccc(N)c2)ccn1 | . | 69 | . | / | . | .
CC(C)c1ccc(OCC(=O)N2CCN(C(=O)c3ccco3)CC2)cc1 | . | . | . | . | . | /
CCN(CC)S(=O)(=O)c1cccc(C(=O)N/N=C/c2ccc(O)c(O)c2O)c1 | . | 66 | . | . | . | 71 | Diaph ctr 10uM=76;Diaphorase 30uM=86
COCc1cc(C)nc(SCC(=O)Nc2ccc3[nH]c(=O)[nH]c3c2)c1C#N | . | . | . | . | . | /
COc1ccc(N(CC(=O)NC2CCCCCC2)S(=O)(=O)c2ccccc2)cc1Cl | . | . | . | . | . | /
Cc1ccc(CN(C)C(=O)c2c(C)nn(-c3ccccc3)c2C)cc1 | . | . | . | . | . | /
Cc1ccc(-n2nnnc2SCC(=O)Nc2ccccc2-c2ccccc2)cc1C | . | . | . | . | . | /
Cc1nnc(N/N=C/c2ccc(-c3ccccc3F)o2)n1N | . | 67 | . | . | . | 56 | Diaph ctr 10uM=.;Diaphorase 30uM=.
Cc1ccc(C)c(N2CCN(C(=O)CCc3nc(-c4ccc(Br)cc4)no3)CC2)c1 | . | . | . | . | . | /
O=C(O)c1ccc(-c2ccc(/C=N/Nc3ccc([N+](=O)[O-])cc3)o2)cc1 | . | 71 | . | . | . | .
COC(=O)C1=CN(c2ccc3c(c2)OCO3)C(N)=C(C#N)C1c1ccccc1 (centres undefined) | / | / | . | / | / | /
Cc1nc([N+](=O)[O-])c(Br)n1Cc1ccccc1 | . | . | . | . | . | /
COc1ccc(NS(=O)(=O)c2ccc(N3CCCC3)c(NC(=S)Nc3cccc(C)c3C)c2)cc1 | . | 80 | . | . | . | 53 | Diaph ctr 10uM=.;Diaphorase 30uM=.
Oc1ccc(C23CC4CC(CC(C4)C2)C3)cc1O | . | 83 | . | . | . | 71 | Diaph ctr 10uM=.;Diaphorase 30uM=.
SMILES | MC4R antag cAMP | PfG6PD inh | ABHD5 PLIN5 PPI | B2AR ag | MC4R barr agon | PfGluPho conf | others
CC(=O)Nc1cccc(-c2cc(NC=O)c3ncc(-c4cccc(C(C)=O)c4)n3c2)c1 | . | / | . | / | . | /
Oc1c(CN2CCOCC2)cc(CN2CCOCC2)c(O)c1O | . | 82 | . | . | . | 64 | Diaph ctr 10uM=52;Diaphorase 30uM=55
CCN(CC)c1ccc(NC(=O)c2ccccc2Br)cc1S(=O)(=O)Nc1ccccc1OC | . | 86 | . | . | . | 64 | Diaph ctr 10uM=.;Diaphorase 30uM=.
COC(=O)/C=C1\S/C(=N/N=C/c2ccccc2)NC1=O | . | . | . | . | . | /
C(=N\NC1=Nc2cccc3cccc1c23)/c1cccnc1 | . | 82 | . | . | . | .
CCOC(=O)c1cc2c(=O)n3cccc(C)c3nc2n(Cc2ccco2)c1=NC(=O)c1ccc(C)cc1 | . | . | . | . | . | /
CCN(CC(=O)Nc1c(F)cccc1F)C(=O)c1ccc2c(c1)OCO2 | . | . | . | . | . | /
Cc1ccc(S(=O)(=O)NCC(=O)OCC(=O)c2ccc(Br)s2)cc1 | . | . | . | . | . | /
O=C(Nc1ccc(N2CCCCC2)c(Cl)c1)c1ccc2c(c1)OCCO2 | . | 99 | . | . | . | .
COc1ccc(NC(=S)N(CCC(C)C)C2CCN(C(C)C)CC2)cc1Cl | . | 69 | . | . | . | 83 | Diaph ctr 10uM=.;Diaphorase 30uM=.
O=C(NC(=S)Nc1nc2c(s1)CSc1ccccc1-2)c1ccccc1 | . | . | . | . | . | /
Cn1c2nc(=O)n(-c3ccccc3)c(=O)c-2nc2c1CCCC2 | . | 81 | . | / | . | .
O=C(COC(=O)/C=C/c1ccccc1)NC(=O)NC1CCCCC1 | . | . | . | . | . | /
COCc1cc(C)nc2sc(C(=O)N3CCCC3)c(N)c12 | . | . | . | . | . | /
CCCc1nc2c(=O)n(C)c(=O)nc-2n(C)n1 | . | 109 | . | 80 | . | 103 | Diaph ctr 10uM=98;Diaphorase 30uM=100
Cc1ccc(N2CSC3=C(C#N)C(c4cccs4)CC(=O)N3C2)cc1 (centres undefined) | . | 70 | . | . | . | .
Cc1cc(C)c2nc3sc(C(=O)N4CCOCC4)c(N)c3cc2c1 | . | 65 | . | . | . | .
CCn1c2ccccc2c2cc(NC(=O)COC(=O)c3ccccc3O)ccc21 | . | . | . | . | . | /
C=C1CC2C(=O)N(Cc3cc(OC)ccc3OC)C(C(=O)OCC)(C(=O)OCC)C1N2C(=O)OC(C)(C)C (centres undefined) | . | . | . | . | . | /
Cc1cc(NC(=O)CSc2nc3cc(C)c(C)cc3cc2C)no1 | . | . | . | . | . | /
CCc1nnc(N/N=C/c2ccc(-c3ccc([N+](=O)[O-])cc3)o2)n1N | . | 69 | . | . | . | .
Cc1ccc(/C=C/C(=O)N2CCN(c3ncccn3)CC2)o1 | . | 64 | . | . | . | .
O=C(Nc1ccc(N2CCCC2)c(Cl)c1)c1ccc(Br)o1 | . | 59 | . | . | . | .
C=CCC1(N(C(C)=O)c2ccccc2)CCCCC1 | . | . | . | . | . | /
C/C(Cn1nnc([N+](=O)[O-])n1)=N\NC(=O)c1ccc(Cl)c(Cl)c1 | . | 83 | . | . | . | 77 | Diaph ctr 10uM=.;Diaphorase 30uM=.
COC(=O)c1cc2c(n1S(=O)(=O)c1ccc(C)cc1)C(=O)C(=O)c1[nH]cc(C(=O)OCc3ccccc3)c1-2 | . | 77 | . | . | 37 | 50 | Diaph ctr 10uM=.;Diaphorase 30uM=.
Oc1cccc(CN2CCOCC2)c1O | . | . | . | . | . | /
Cc1cccn2c(=O)c3cc(C(=O)NC(C)C)c(=N)n(Cc4ccncc4)c3nc12 | . | 73 | . | . | . | .
CCC(COC)Oc1cc(NCc2ccccc2)c2ncn(C(C)C)c2c1 (centres undefined) | . | 83 | . | . | . | .
O=C(NC1CCCCC1)C(=S)NCCc1ccccc1 | . | 65 | . | . | . | .
